Test results from ChEMBL document CHEMBL1124944, “Synthesis and in vitro evaluation of some modified 4-thiopyrimidine nucleosides for prevention or reversal of AIDS-associated neurological disorders” (J Med Chem, 1990).

Legend:
MT2 [1] = assay: Concentration of the drug resulting in 50% reduction of the viral cytopathic effect against HIV-1 replication in MT-2 cells.; format: functional, cell-based; settings: Homo sapiens
Summary of the method: (§1)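 NCI cytoprotection screen: HIV added at low amounts to T4 lymphoid cells (MT-2 or CEM), allowing at least two complete replication cycles to produce cell killing. […] An AZT-treated positive control was run alongside under identical conditions.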

CCRF-CEM [2] = assay: Concentration of the drug resulting in 50% growth inhibition of normal, uninfected cells against HIV-1 replication in CEM cells.; format: functional, cell-based; settings: Homo sapiens; summary of the method: as §1
CCRF-CEM [3] = assay: Concentration of the drug resulting in 50% reduction of the viral cytopathic effect against HIV-1 replication in CEM cells.; format: functional, cell-based; settings: Homo sapiens; summary of the method: as §1
[4] = Ratio of PNS to the PN (Partition coefficient ratio between thio analogue to its oxo analogue)
Summary of the method: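 Partitioning was between equal volumes of 1-octanol and 100 mM sodium phosphate pH 7.0. Phases were separated by centrifugation and each phase was quantified by UV absorbance at a wavelength chosen from spectra. The ratio is the thio analogue's partition coefficient over that of its oxo parent.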

MT2 [5] = assay: Concentration of the drug resulting in 50% growth inhibition of normal, uninfected cells against HIV-1 replication in MT-2 cells.; format: functional, cell-based; settings: Homo sapiens; summary of the method: as §1
Deoxycytidine kinase = Deoxycytidine kinase (Homo sapiens, UniProt P27707); assay: Inhibitory affect against rabbit deoxycytidine kinase and represented as molt/4F kinase.; design: species or system Oryctolagus cuniculus; settings: target entry is the homologue from another species
Deoxycytidine kinase, sequence (P27707 whole entry): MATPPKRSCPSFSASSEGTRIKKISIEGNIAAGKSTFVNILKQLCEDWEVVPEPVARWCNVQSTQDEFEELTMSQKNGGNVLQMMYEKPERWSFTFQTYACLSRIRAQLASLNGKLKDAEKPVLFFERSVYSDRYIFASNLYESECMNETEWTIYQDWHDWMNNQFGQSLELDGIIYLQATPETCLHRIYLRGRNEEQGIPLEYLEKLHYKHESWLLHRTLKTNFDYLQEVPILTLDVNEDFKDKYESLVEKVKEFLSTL

Row | SMILES | EC50 (MT2 [1]) [µM] | EC50 (CCRF-CEM [3]) [µM] | P ratio [4] | Ki (Deoxycytidine kinase) [µM] | IC50 (CCRF-CEM [2]) [µM] | IC50 (MT2 [5]) [µM]
1 | Cc1cn([C@H]2C=C[C@@H](CO)O2)c(=O)[nH]c1=S | 27 | 39 | 5.39 | – | > 430 | > 80
2 | O=c1[nH]c(=S)ccn1[C@H]1CC[C@@H](CO)O1 | – | – | 1.56 | – | – | –
3 | Nc1ccn([C@H]2C=C[C@@H](CO)O2)c(=O)n1 | – | – | – | 4600 | – | –
4 | Cc1cn([C@H]2C=C[C@@H](CO)O2)c(=O)[nH]c1=O [STAVUDINE] | 2 | 0.8 | – | – | 235 | 71

Now from value to compound, other results behind:

Row | EC50 (MT2 [1]) [µM] | EC50 (CCRF-CEM [3]) [µM] | P ratio [4] | Ki (Deoxycytidine kinase) [µM] | SMILES | IC50 (CCRF-CEM [2]) [µM] | IC50 (MT2 [5]) [µM]
5 | 0.18 | 0.00032 | – | – | Cc1cn([C@H]2C[C@H](N=[N+]=[N-])[C@@H](CO)O2)c(=O)[nH]c1=O [ZIDOVUDINE] | > 100 | > 970
6 | 39 | 31 | 6.41 | – | Cc1cn([C@H]2CC[C@@H](CO)O2)c(=O)[nH]c1=S | 93 | 90
7 | – | – | 6.99 | – | Cc1cn([C@H]2C[C@H](N=[N+]=[N-])[C@@H](CO)O2)c(=O)[nH]c1=S | – | –
8 | – | – | 1.23 | – | O=c1[nH]c(=S)ccn1[C@H]1C=C[C@@H](CO)O1 | – | –
